How the values were obtained:
[1] = tested on: methicillin-resistant Staphylococcus aureus (MRSA) (DMST 20646); assay: Antibacterial growth inhibition; type: cell-based; conditions: antibiotic 500 μg/mL, 37 °C, 18–22 h, OD600
Outline: (§1)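 Inocula: C. acnes grown anaerobically in Schaedler broth at 37 °C for 72 h and adjusted to OD600 0.1. S. aureus and MRSA single colonies grown in nutrient broth at 37 °C for 18 h and adjusted to OD600 0.001. Suspensions were mixed 1:1 with peptide (1000 μg/mL) or ampicillin/clindamycin (500 μg/mL) solutions. Untreated culture served as 0 % inhibition. Three repeats, mean ± SD.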

[2] = tested on: Cutibacterium acnes (DMST 14916); assay: Antibacterial growth inhibition; type: cell-based; conditions: C. acnes; antibiotic 500 μg/mL; 37 °C, 18–22 h, OD600
Outline: as §1

[3] = tested on: Staphylococcus aureus (ATCC 25923); assay: Antibacterial growth inhibition; type: cell-based; conditions: S. aureus; antibiotic 500 μg/mL; 37 °C, 18–22 h, OD600
Outline: as §1

RAW 264.7 cells = assay: RAW 264.7 cytotoxicity assay; type: cell-based, Murine; conditions: RAW 264.7, MTT, peptide 1000 μg/mL, 24 h
Outline: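 Murine macrophages were grown in DMEM plus 10 % heat-inactivated FBS and 1 % antibiotic-antimycotic (37 °C, 5 % CO2) and seeded overnight at 2 × 10⁴ cells/well. Peptide was added at 1000 μg/mL final for 24 h. MTT was added at 0.5 mg/mL final in fresh medium for 30 min. Formazan was dissolved in DMSO and read at OD570. Viability was expressed versus untreated cells. Three repeats, mean ± SD.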

[4] = tested on: C. acnes, S. aureus and MRSA; assay: Antibacterial growth inhibition, stated as one range over the three strains; type: cell-based, Cutibacterium acnes; Staphylococcus aureus; conditions: peptide 1000 μg/mL
Outline: as §1

CCC[C@@H]1C[C@@H](C(=O)N[C@@H]([C@H]2O[C@H](SC)[C@H](O)[C@@H](O)[C@H]2O)[C@H](C)Cl)N(C)C1 [clindamycin]
growth inhibition [1]: 51.86% | growth inhibition [2]: 100.00% | growth inhibition [3]: 96.35%

CC1(C)S[C@@H]2[C@H](NC(=O)[C@H](N)c3ccccc3)C(=O)N2[C@H]1C(=O)O [ampicillin]
growth inhibition [1]: 100.00% | growth inhibition [2]: 92.92% | growth inhibition [3]: 97.85%

RKLLEGEE [RE8]
reduction in cell viability (RAW 264.7 cells): ~15%

IIDVKMLS [IS8]
relative antibacterial potency among the 8 peptides, in words [4]: least potent peptide

— publication PMC11219355 (Heliyon, 2024)
